Measurements gathered from unrelated publications.
Converted amounts (≈) assume the structure as drawn.

Compound	organism	test	test system	conditions	measurement	value
N=C(NCCCCCCNC(=N)NC(=N)Nc1ccc(Cl)cc1)NC(=N)Nc1ccc(Cl)cc1	Acanthamoeba polyphaga	parasite growth, resazurin		96 h	IC50	9.41 µM
O=C1NC(=S)S/C1=C\c1c2ccccc2c(-c2ccc(N(c3ccccc3)c3ccccc3)cc2)c2ccccc12	Bacillus subtilis	microbial killing, broth dilution	ATCC6633		MBC	> 1000 µg/mL
C[C@@H](c1ncncc1F)[C@](O)(Cn1cncn1)c1ccc(F)cc1F	Acanthamoeba polyphaga	parasite growth, resazurin		7 days	IC50	55.3 µM
CCOC(=O)C=c1[nH]c(=O)c(=Cc2cn(-c3ccccc3)nc2-c2ccc(C)cc2)s1	Bacillus subtilis	microbial growth, well diffusion		100000 µg/mL	inhibition zone	13 mm
C[C@@H]1[C@H](O)[C@@H](C)/C=C/C=C/C=C/C=C/C=C/C=C/C=C/[C@H](O[C@@H]2O[C@H](C)[C@@H](O)[C@H](N)[C@@H]2O)C[C@@H]2O[C@](O)(C[C@@H](O)C[C@@H](O)[C@H](O)CC[C@@H](O)C[C@@H](O)CC(=O)O[C@H]1C)C[C@H](O)[C@H]2C(=O)O	Cryptococcus neoformans	microbial growth	ATCC90113		IC50	1.14 µg/mL
CCOC(=O)c1nc2ccccc2c(=O)n1Cc1cn(-c2ccc(C)cc2)nn1	Nakaseomyces glabratus	microbial growth, broth dilution	ATCC90030	24 h	IC50	8.4 µg/mL
Cc1ccc(-c2nn(-c3ccccc3)cc2C=c2sc(=CC#N)[nH]c2=O)cc1	Bacillus subtilis	microbial growth, well diffusion		100000 µg/mL	inhibition zone	12 mm
CC1(C)S[C@@H]2[C@H](NC(=O)[C@H](N)c3ccccc3)C(=O)N2[C@H]1C(=O)O	Listeria monocytogenes	microbial growth, agar dilution		26.93 µM	inhibition	100%
Cc1c(NN=C2SC(C(C#N)=Cc3ccccc3)=NC2=O)c(=O)n(-c2ccccc2)n1C	Bacillus subtilis	microbial growth, well diffusion		100000 µg/mL	inhibition zone	17 mm
O=C(O)c1nc2ccccc2c(=O)n1Cc1cn(-c2ccccc2)nn1	Nakaseomyces glabratus	microbial growth, broth dilution	ATCC90030	24 h	IC50	566 µg/mL
N#CC(=Cc1cn(-c2ccccc2)nc1-c1ccccc1)C1=NC(=O)CS1	Bacillus subtilis	microbial growth, well diffusion		100000 µg/mL	inhibition zone	29 mm
O=C(O)c1nc2ccccc2c(=O)n1Cc1cn(-c2cccc(Cl)c2)nn1	Nakaseomyces glabratus	microbial growth, broth dilution	ATCC90030	24 h	IC50	278 µg/mL
Cc1c(NN=C2SC(CC#N)=NC2=O)c(=O)n(-c2ccccc2)n1C	Bacillus subtilis	microbial growth, well diffusion		100000 µg/mL	inhibition zone	14 mm
CCOC(=O)c1nc2ccccc2c(=O)n1Cc1cn(-c2ccccc2OC)nn1	Nakaseomyces glabratus	microbial growth, broth dilution	ATCC90030	24 h	IC50	81.8 µg/mL
CCCCCCC/C=C/C(=O)N1C(=O)/C(=C(/C)O)C(=O)C1CO (stereo not shown)	Proteus vulgaris	microbial growth	ATCC33420		MIC	> 200 µg/mL
C[C@@H]1[C@H](O)[C@@H](C)/C=C/C=C/C=C/C=C/C=C/C=C/C=C/[C@H](O[C@@H]2O[C@H](C)[C@@H](O)[C@H](N)[C@@H]2O)C[C@@H]2O[C@](O)(C[C@@H](O)C[C@@H](O)[C@H](O)CC[C@@H](O)C[C@@H](O)CC(=O)O[C@H]1C)C[C@H](O)[C@H]2C(=O)O	Cryptococcus neoformans	microbial killing	ATCC90113		MFC	0.68 µM (≈ 0.628 µg/mL)
CCOC(=O)c1nc2ccccc2c(=O)n1Cc1cn(-c2ccc([N+](=O)[O-])cc2)nn1	Nakaseomyces glabratus	microbial growth, broth dilution	ATCC90030	24 h	IC50	316 µg/mL
Cc1c(NN=C2SC(C(C#N)=Cc3ccc(Cl)cc3)=NC2=O)c(=O)n(-c2ccccc2)n1C	Bacillus subtilis	microbial growth, well diffusion		100000 µg/mL	inhibition zone	17 mm
O=C1NC(=S)S/C1=C\c1ccc(-c2ccc(N(c3ccccc3)c3ccccc3)cc2)c2ccccc12	Bacillus subtilis	microbial killing, broth dilution	ATCC6633		MBC	> 1000 µg/mL
CCCCCCC/C=C/C(=O)N1C(=O)/C(=C(\O)c2ccncc2)C(=O)C1CC(C)C (stereo not shown)	Proteus vulgaris	microbial growth	ATCC33420		MIC	> 200 µg/mL
CCOC(=O)c1nc2ccccc2c(=O)n1Cc1cn(-c2cccc(F)c2)nn1	Nakaseomyces glabratus	microbial growth, broth dilution	ATCC90030	24 h	IC50	365 µg/mL
CCCCCCCCCCCCCC(O)CC(O)CO (stereo not shown)	Cryptococcus neoformans	microbial growth, broth dilution	ATCC90113		IC50	32.9 µg/mL
